Experimental data reported in paper PMC3729215 (Bioorganic & medicinal chemistry, 2011).
Blank lines part the entries; values can stand above or below the compound they belong to.

Key:
rTRPV1 [1] = biological target: T1, rTRPV1 (Rattus norvegicus, UniProt O35433); test: [3H]RTX binding competition assay, rat TRPV1 expressed in CHO cells
In short: (§1)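 Both binding and function were measured on rat TRPV1 heterologously expressed in CHO cells. Affinity came from competition with [3H]RTX. Antagonism came from a functional 45Ca2+ uptake assay. Values are mean ± SEM from 3 or more experiments.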

rTRPV1 [2] = biological target: T1, rTRPV1; format: cell-based; settings: rTRPV1/CHO
In short: as §1

T1 sequence (O35433 whole entry): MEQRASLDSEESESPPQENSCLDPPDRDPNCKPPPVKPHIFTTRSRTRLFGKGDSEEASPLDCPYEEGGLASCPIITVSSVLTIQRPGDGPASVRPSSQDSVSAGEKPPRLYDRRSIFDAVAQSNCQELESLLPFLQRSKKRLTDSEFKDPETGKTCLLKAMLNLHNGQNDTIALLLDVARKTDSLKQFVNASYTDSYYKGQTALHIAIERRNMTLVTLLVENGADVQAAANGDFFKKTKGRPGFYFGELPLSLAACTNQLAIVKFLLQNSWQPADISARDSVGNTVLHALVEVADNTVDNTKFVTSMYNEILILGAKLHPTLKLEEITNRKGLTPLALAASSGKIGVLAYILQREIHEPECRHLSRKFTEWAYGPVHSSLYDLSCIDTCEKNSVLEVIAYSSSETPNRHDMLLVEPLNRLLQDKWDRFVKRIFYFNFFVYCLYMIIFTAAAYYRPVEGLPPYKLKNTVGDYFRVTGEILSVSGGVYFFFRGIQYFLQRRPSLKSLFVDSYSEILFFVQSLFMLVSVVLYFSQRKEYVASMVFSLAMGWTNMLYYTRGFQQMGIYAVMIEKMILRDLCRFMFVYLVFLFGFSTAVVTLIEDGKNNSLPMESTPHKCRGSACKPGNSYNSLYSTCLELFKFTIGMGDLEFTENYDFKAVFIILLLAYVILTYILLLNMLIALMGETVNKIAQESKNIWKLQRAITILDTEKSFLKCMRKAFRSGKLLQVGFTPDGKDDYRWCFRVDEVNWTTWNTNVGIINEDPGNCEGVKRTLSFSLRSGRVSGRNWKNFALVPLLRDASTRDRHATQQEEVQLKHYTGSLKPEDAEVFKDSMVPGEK

fold weaker activity compared with 54S (rTRPV1 [1]; rTRPV1, binding and antagonism together): 30- to 40 fold
Structure (SMILES): C[C@@H](C(=O)NCc1ccc(C(C)(C)C)cc1)c1ccc(NS(C)(=O)=O)c(F)c1 [54R, N-(4-tert-Butylbenzyl)-(2R)-2-[3-fluoro-4-(methylsulfonylamino)phenyl]propionamide]

fold enhancement in receptor activity compared to 54 (rTRPV1 [1]; binding and antagonism together): ~2 fold
Structure (SMILES): C[C@H](C(=O)NCc1ccc(C(C)(C)C)cc1)c1ccc(NS(C)(=O)=O)c(F)c1 [54S, N-(4-tert-Butylbenzyl)-(2S)-2-[3-fluoro-4-(methylsulfonylamino)phenyl]propionamide]

fold reduction in potency as antagonist compared to 54 (rTRPV1 [2]): 4 fold
Structure (SMILES): CC(C(=O)NCc1ccc(C(C)(C)C)cc1)c1ccc(NS(C)(=O)=O)c(Cl)c1 (stereo not shown) [compound 55, N-(4-tert-Butylbenzyl)-2-[3-chloro-4-(methylsulfonylamino)phenyl]propionamide]

fold reduction in potency as antagonist compared to 54 (rTRPV1 [2]): 4 fold
Structure (SMILES): CC(C(=O)NCc1ccc(C(C)(C)C)cc1)c1ccc(NS(C)(=O)=O)c(Br)c1 (stereo not shown) [compound 56, N-(4-tert-Butylbenzyl)-2-[3-bromo-4-(methylsulfonylamino)phenyl]propionamide]

fold reduction in potency as antagonist compared to 54 (rTRPV1 [2]): 4 fold
Structure (SMILES): CC(C(=O)NCc1ccc(C(C)(C)C)cc1)c1ccc(NS(C)(=O)=O)c(I)c1 (stereo not shown) [compound 57, N-(4-tert-Butylbenzyl)-2-[3-iodo-4-(methylsulfonylamino)phenyl]propionamide]

fold enhancement in binding affinity compared to 54 (rTRPV1 [1]; rTRPV1/CHO): 2 fold
Structure (SMILES): CC(C(=O)NCc1ccc(C(C)(C)C)cc1)c1cc(F)c(NS(C)(=O)=O)c(F)c1 (stereo not shown) [compound 58, N-(4-tert-Butylbenzyl)-2-[3,5-difluoro-4-(methylsulfonylamino)phenyl]propionamide]

fold reduced activity in binding affinity and antagonism (rTRPV1 [1]; rTRPV1/CHO, binding and antagonism together, compared with 54): 10 to 30 fold
Structure (SMILES): COc1cc(C(C)C(=O)NCc2ccc(C(C)(C)C)cc2)ccc1NS(C)(=O)=O (stereo not shown) [compound 71, N-(4-tert-Butylbenzyl)-2-[3-methoxy-4-(methylsulfonylamino)phenyl]propionamide]
